Assay results from article PMC6221089 (Diabetes, Obesity & Metabolism, 2018).
No end group written: not given here.

Experiments:
[1] = test system: people with type 2 diabetes; assay: Safety assessments; assay type: in vivo
How it was run: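 Treatment-emergent adverse events counted from baseline to the follow-up visit: those starting on or after the first treatment day and no later than follow-up. Dosing was once-weekly s.c. self-injection for 13 doses per crossover period (0.25, 0.5, then 1.0 mg escalation; placebo volume-matched). Follow-up was in the final week of the second 5-week sampling period.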

[2] = test system: people with type 2 diabetes; assay: Vital signs during the hypoglycaemic clamp; assay type: in vivo
How it was run: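 Heart rate and systolic and diastolic BP recorded at each 30-min target PG level of the stepwise hypoglycaemic clamp. Each value is the mean of two readings, at 0 and 30 min. The clamp was run about 48 h after the 13th weekly s.c. dose, with participants fasted and supine or semi-supine.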

[3] = test system: people with type 2 diabetes; assay type: in vivo
How it was run: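 Stepwise hypoglycaemic clamp about 48 h after the 13th weekly s.c. dose; participants fasted (water allowed), supine or semi-supine, with 30-min target PG plateaux. At each target level, symptoms were scored on the Edinburgh Hypoglycaemia Scale and recognition recorded as a yes/no answer to "Do you feel hypo?".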

plasma glucose = assay type: in vivo, people with type 2 diabetes
How it was run: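 Clamp performed about 48 h after the 13th dose, with four 30-min target PG levels. AUC of glucose infusion rate computed at each level. Fasting PG measured on the morning of the day before the clamp. Recovery defined as PG ≥4.0 mmol/L, timed from termination of the insulin infusion at nadir; spontaneous recovery meant reaching this <40 min.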

[4] = test system: counterregulatory responses to hypoglycaemia; conditions: cited from earlier work
[5] = LEADER trial; cited from earlier work
[6] = once-weekly s.c. treatment, 13 doses

## CC[C@H](C)[C@H](NC(=O)[C@H](Cc1ccccc1)NC(=O)[C@H](CCC(=O)O)NC(=O)[C@H](CCCCNC(=O)COCCOCCNC(=O)COCCOCCNC(=O)CC[C@H](NC(=O)CCCCCCCCCCCCCCCCC(=O)O)C(=O)O)NC(=O)[C@H](C)NC(=O)[C@H](C)NC(=O)[C@H](CCC(N)=O)NC(=O)CNC(=O)[C@H](CCC(=O)O)NC(=O)[C@H](CC(C)C)NC(=O)[C@H](Cc1ccc(O)cc1)NC(=O)[C@H](CO)NC(=O)[C@H](CO)NC(=O)[C@@H](NC(=O)[C@H](CC(=O)O)NC(=O)[C@H](CO)NC(=O)[C@@H](NC(=O)[C@H](Cc1ccccc1)NC(=O)[C@@H](NC(=O)CNC(=O)[C@H](CCC(=O)O)NC(=O)C(C)(C)NC(=O)[C@@H](N)Cc1cnc[nH]1)[C@@H](C)O)[C@@H](C)O)C(C)C)C(=O)N[C@@H](C)C(=O)N[C@@H](Cc1c[nH]c2ccccc12)C(=O)N[C@@H](CC(C)C)C(=O)N[C@H](C(=O)N[C@@H](CCCNC(=N)N)C(=O)NCC(=O)N[C@@H](CCCNC(=N)N)C(=O)NCC(=O)O)C(C)C [semaglutide]
[1]; all events, both treatments
  Severity of adverse events: mild or moderate
[1]; baseline to follow-up
  Clinical laboratory assessments (including amylase, lipase and calcitonin), physical examination or ECG: No safety findings
  Development of anti-semaglutide antibodies: no participant developed anti‐semaglutide antibodies
[1]; during the trial
  Deaths or pancreatitis cases: No deaths or pancreatitis cases
[1]; [6]
  Diastolic BP, mean (SD) change from baseline to end-of-treatment: −2 [10] mm Hg
  Heart rate, mean (SD) change from baseline to end-of-treatment: 6 [8] beats/min
  Systolic BP, mean (SD) change from baseline to end-of-treatment: −8 [16] mm Hg
[2]
  Response to hypoglycaemia for heart rate, systolic or diastolic BP vs placebo: no systematic differences
[3]; Edinburgh Hypoglycaemia Scale, target PG level 5.5 mmol/L
  Estimated mean hypoglycaemic symptom score vs placebo: No difference
[3]; Trail Making-B, Digit Symbol Substitution, Four-Choice Reaction Time tests, all PG levels
  Effect on cognitive function: no effect
[3]; target level 5.5 mmol/L
  Hypoglycaemia recognition, answer to "Do you feel hypo?": all participants answered “no”
Plasma glucose; geometric mean
  Time to reach recovery (PG ≥4.0 mmol/L): 44 min
Plasma glucose; reaching PG ≥4.0 mmol/L < 40 minutes after termination of the insulin infusion at nadir
  Proportion of participants who recovered spontaneously: ~ 50%

## Native GLP‐1: incretin hormone secreted by intestinal L cells in response to food intake (HAEGTFTSDVSSYLEGQAAKEFIAWLVKGR; ends and bridges not checked; UniProt P01275 98-127, looked up)
[4]; healthy volunteers
  Effect on the response to hypoglycaemia: no effect

## liraglutide: GLP‐1 receptor agonist with a similar structure to semaglutide but a different pharmacokinetic profile
[4]
  Effect on the counterregulatory responses to hypoglycaemia: no effect
[5]
  Incidence of severe hypoglycaemia compared with placebo: statistically significantly lower
